Calls of active or inactive are those of the source. No cut-off for these calls is given here.
What was measured:
[1] = system: HL-60; assay: Cytotoxicity against human HL60 cells assessed as reduction of cell viability at 100 uM after 24 hrs by trypan blue dye exclusion test; type: cell-based; conditions: hl-60, 24 h
Outline: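 HL60 cells at 1.0 × 10⁶/well exposed to compound (100 μM, 1% DMSO final) for 24 h at 37 °C, 5% CO2. Cells pelleted and resuspended in PBS(−). Viable cells counted by trypan blue exclusion on an automated counter.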

[2] = system: Liver microsome; assay: Antioxidant activity against tert-butylhydroperoxide-induced lipid peroxidation in rat liver microsomes after 20 mins by TBARS method; type: functional
Outline: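 Kept on ice, then peroxidation started with tert-butylhydroperoxide (1 mM) and run 37 °C, 20 min. Stopped with BHT, then TCA/TBA at 85 °C for 20 min. TBARS read as A535−A600. IC50 is the mean of 3 independent trials.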

[3] = system: HL-60; assay: Antioxidant activity in human HL60 cells assessed as reduction of H2O2-induced intracellular oxidative stress at 10 uM after 1 hr using DCFH-DA by FACS analysis; type: functional, cell-based
Outline: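 HL60 cells (RPMI-1640, 5% heat-inactivated FBS, 37 °C, 5% CO2) at 1.0 × 10⁶/well loaded with DCFH-DA (10 μM, 15 min), washed, then pretreated 1 h with compound (10 μM, 1% DMSO final). H2O2 (200 μM) added for 1 h; water for controls. Fluorescence (ex 488/em 530 nm) measured by flow cytometry on about 10,000 cells per sample.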

[4] = system: Radical scavenging activity; assay: Antioxidant activity assessed as DPPH free radical scavenging activity by spectroscopic analysis; type: functional
[5] = Octanol-water partition coefficient, logKOW of the compound; type: physicochemical; conditions: read-out: log KOW

| SMILES | Activity [1] | IC50 [2] [µM] | Activity [3] | Activity [4] [×10³ /M/s] | logP [5] |
| --- | --- | --- | --- | --- | --- |
| O=C(CC1(O)C(=O)Nc2ccc(O)cc21)c1ccc(Br)cc1 (stereo not given) | Toxic | 75 | Active | 1.2 | 2.55 |
| O=C(CC1(O)C(=O)Nc2ccc(O)cc21)c1ccccc1 (stereo not given) | Non-toxic | 240 | Active | 1.9 | 1.07 |
| Cc1ccc(C(=O)CC2(O)C(=O)Nc3ccc(O)cc32)cc1 (stereo not given) | Non-toxic | 160 | Active | 1.8 | 2.2 |
| O=C(CC1(O)C(=O)Nc2ccc(O)cc21)c1ccc(I)cc1 (stereo not given) | – | 55 | Active | 2.2 | 2.81 |
| O=C(CC1(O)C(=O)Nc2ccc(O)cc21)c1ccc(C(F)(F)F)cc1 (stereo not given) | – | 80 | Active | 1.6 | 2.89 |
| O=C(CC1(O)C(=O)Nc2ccc(O)cc21)c1ccc(Cl)cc1 (stereo not given) | Toxic | 120 | Active | 2.4 | 2.45 |
| O=C1Cc2cc(O)ccc2N1 | Non-toxic | 300 | Active | 9.2 | 0.7 |
| Oc1nc(O)c2nc(O)[nH]c2n1 [URIC ACID] | – | > 300 | inactive | 0.63 | – |
| O=C(CC1(O)C(=O)Nc2ccc(O)cc21)c1ccc(F)cc1 (stereo not given) | Toxic | 95 | Active | 1.5 | 1.93 |
| N#Cc1ccc(C(=O)CC2(O)C(=O)Nc3ccc(O)cc32)cc1 (stereo not given) | Toxic | 150 | Active | 1.7 | 1.91 |
| O=C(CC1(O)C(=O)Nc2ccc(O)cc21)c1ccc([N+](=O)[O-])cc1 (stereo not given) | – | 40 | Active | 2.5 | 1.85 |
| COc1ccc(C(=O)CC2(O)C(=O)Nc3ccc(O)cc32)cc1 (stereo not given) | Non-toxic | 225 | Active | 1.5 | 1.74 |
| CC(=O)CC1(O)C(=O)Nc2ccc(O)cc21 (stereo not given) | Non-toxic | > 300 | inactive | 0.74 | 0.44 |

From ChEMBL document CHEMBL3091393, “Antioxidant activities of 5-hydroxyoxindole and its 3-hydroxy-3-phenacyl derivatives: the suppression of lipid peroxidation and intracellular oxidative stress” (Bioorg Med Chem, 2013)
